One assay deals with Nucleic Acid. The assay can be described thus: Binding affinity to calf thymus DNA assessed as change in melting temperature at 20 uM at pH 7 incubated for 18 hrs at 37 degC by thermal denaturation assay. It counts as nucleic-acid assay. As to conditions: Bos taurus. In short, it runs like this:
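CT-DNA (100 µM in phosphate) with 20 µM ligand, 1:5 [PBD]/[DNA], in 10 mM sodium phosphate/1 mM Na2EDTA buffer pH 7.00. Ligand added from methanol solution; incubated at 37 °C for 0 or 18 h. A260 monitored while heating 1 °C/min over 40–90 °C. Tm taken from d(A260)/dT maxima; ΔTm = Tm(DNA+PBD) − Tm(DNA alone). Values are means of at least three determinations, corrected for methanol cosolvent.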

The test system of a further assay is MCF7. Kind of assay: Growth inhibition of human MCF7 cells after 48 hrs by SRB assay. The class given is functional. As to conditions: MCF7, 48 h. In short, it runs like this: (§1)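 Cells grown in RPMI 1640 with 10% FBS and 2 mM L-glutamine, plated at densities set by doubling time, pre-incubated 24 h at 37 °C/5% CO2. Drug tested at 0.1, 1, 10 and 100 µM in triplicate wells for 48 h continuous exposure. Cells fixed with cold TCA (final 10%) 60 min at 4 °C, stained with 0.4% SRB, dye eluted in 10 mM Tris. Absorbance read at 540 nm (690 nm reference); percent growth calculated relative to control wells.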
(In general: In SRB staining, fixed cells bind dye roughly in proportion to their protein.)

The test system of a further assay is ZR-75-1. Kind of assay: Growth inhibition of human ZR-75-1 cells after 48 hrs by SRB assay. As to conditions: ZR-75-1, 48 h. It counts as functional. The method, boiled down: (§2)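 SRB assay with 48 h continuous exposure. Cells were grown in RPMI 1640 with 10% FBS and 2 mM L-glutamine and preincubated 24 h at 37 °C, 5% CO2. Compounds were tested at four concentrations (0.1, 1, 10, 100) in triplicate wells. Cells were fixed with cold TCA (10% final) for 60 min at 4 °C, stained 20 min with 0.4% SRB in 1% acetic acid, and the dye eluted with 10 mM Tris. A540 was read against a 690 nm reference. Percent growth is relative to control wells on each plate.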

The next assay concerns A549. Kind of assay: Growth inhibition of human A549 cells after 48 hrs by SRB assay. It counts as functional. As to conditions: A549, 48 h. In short, it runs like this:
as §1

The test system of the next assay is HOP-62. Kind of assay: Growth inhibition of human HOP62 cells after 48 hrs by SRB assay. The class given is functional. As to conditions: HOP-62, 48 h. The method, boiled down:
as §1

For the next assay, the system named is SiHa. The assay can be described thus: Growth inhibition of human SiHa cells after 48 hrs by SRB assay. The class given is functional. In short, it runs like this:
as §2

A further assay relates to COLO 205. Kind of assay: Growth inhibition of human COLO205 cells after 48 hrs by SRB assay. As to conditions: COLO 205, 48 h. The class given is functional. The method, boiled down: as §1
Another assay deals with KB. Kind of assay: Growth inhibition of human KB cells after 48 hrs by SRB assay. It counts as functional. The method, boiled down: as §1
Assay [1] is described as follows: Growth inhibition of human Gurav cells after 48 hrs by SRB assay. The class given is functional. The method, boiled down: as §1
Assay [2] in a line: Growth inhibition of human DWD cells after 48 hrs by SRB assay. It counts as functional. In short, it runs like this:
as §1

The next assay deals with PC-3. The assay can be described thus: Growth inhibition of human PC3 cells after 48 hrs by SRB assay. As to conditions: PC-3, 48 h. It counts as functional. The method, boiled down:
as §1

The subject of another assay is A2780. Kind of assay: Growth inhibition of human A2780 cells after 48 hrs by SRB assay. As to conditions: A2780, 48 h. It counts as functional. In short, it runs like this:
as §1

Assay [3] relates to A-375. Kind of assay: Cytotoxicity against human A375 cells assessed as cell viability after 24 hrs by MTT assay. The class given is functional. In short, it runs like this:
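A375 cells seeded at 10,000/well, incubated overnight, then treated for 24 h. MTT added at 10% of culture volume for 2 h at 37 °C. Formazan dissolved in 20% SDS/50% DMF overnight at 37 °C; absorbance read at 570 nm against a medium blank. Viability expressed as percent of untreated cells.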

For assay [4], the system named is A-375. Kind of assay: Induction of apoptosis in human A375 cells assessed as sub-G1 phase accumulation at 4 uM after 24 hrs by propidium iodide staining based flow cytometry. It counts as functional. The method, boiled down: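 A375 cells (5×10^5 per 60 mm dish) were grown 24 h, then treated 24 h at 0–4 µM. Cells were harvested with trypsin-EDTA, fixed in ice-cold 70% ethanol for 30 min at 4 °C, treated with RNase A (1 mg/ml) for 30 min at 37 °C, and stained with propidium iodide. Cell-cycle distribution, including the sub-G1 fraction, was measured by flow cytometry. DMSO-exposed cells were the control.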
On the technique in general: In flow cytometry, cells or beads pass a laser one at a time.

In assay [5] the test system is A-375. The assay can be described thus: Cell cycle arrest in human A375 cells assessed as decrease in G2/M phase at 4 uM after 24 hrs by propidium iodide staining based flow cytometry. The class given is functional. Details: scale not given: the % may be the effect or the level left. In short, it runs like this: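 A375 melanoma cells (DMEM, 10% FCS, 37 °C, 5% CO2) seeded at 5×10^5 per dish and grown 24 h, then exposed to 0–4 µM for 24 h. Harvested with trypsin-EDTA, fixed in ice-cold 70% ethanol, RNase A treated (1 mg/ml, 37 °C, 30 min), stained with propidium iodide and analysed by flow cytometry for phase distribution.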

Assay [6] has as its system A-375. Kind of assay: Increase in p53 protein expression in human A375 cells at 4 uM after 24 hrs by Western blot. It counts as functional, cell-based. In short, it runs like this: (§3)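 A375 cells (DMEM, 10% FCS, 37 °C, 5% CO2) were treated at 4 µM for 24 h. Lysates were loaded at 30 µg protein/lane on 12% SDS-PAGE and transferred to PVDF. Membranes were blocked 2 h in TBST, incubated with primary antibody overnight at 4 °C (p53 1:100, p27 1:500, NF-κB p65 1:500), then HRP secondary 1 h, with chemiluminescent detection. β-actin was the loading control; untreated and DMSO controls were run.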
In general terms: Immunoblotting shows a protein as a band on a membrane.

Assay [7] has as its system A-375. Kind of assay: Increase in p27 protein expression in human A375 cells at 4 uM after 24 hrs by Western blot. The class given is functional, cell-based. In short, it runs like this: as §3
In assay [8] the test system is A-375. Kind of assay: Inhibition of NF-kappaB signaling in human A375 cells at 4 uM after 24 hrs by Western blot. The class given is cell-based. In short, it runs like this: as §3
The subject of assay [9] is A-375. The assay can be described thus: Increase in cytochrome C release in human A375 cells at 4 uM after 24 hrs by Western blot. The class given is functional, cell-based. The method, boiled down:
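Western blot of A375 cell lysates after 24 h exposure at 4 µM, with 30 µg protein/lane on 12% SDS-PAGE and transfer to PVDF. Probed overnight at 4 °C with anti-cytochrome c (1:500), then HRP secondary and chemiluminescence. β-actin was the loading control; untreated and DMSO-only cells served as controls.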

Assay [10] deals with A-375. The assay can be described thus: Increase in active caspase-3 protein level in human A375 cells at 4 uM after 24 hrs by Western blot. It counts as functional, cell-based. In short, it runs like this:
(§4)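 A375 cells were exposed 24 h at 4 µM. Lysates (30 µg/lane) were run on 12% SDS-PAGE and transferred to PVDF, then probed overnight at 4 °C with anti-cleaved caspase-3 (1:200, detects 21 kDa) or anti-PARP (1:2000, detects 113 and 85 kDa). HRP secondary and chemiluminescence were used. β-tubulin was the loading control; untreated and DMSO controls were included.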

Assay [11] has as its system A-375. The assay can be described thus: Increase in active PARP cleavage product (85kDa) level in human A375 cells at 4 uM after 24 hrs by Western blot. The class given is functional, cell-based. The method, boiled down: as §4
Assay [12] relates to A-375. Kind of assay: Decrease in Bcl-2 mRNA expression in human A375 cells at 4 uM after 24 hrs by RT-PCR.

SMILES strings stand for the structures. Active and inactive are the calls of the source. No cut-off for these calls is given here.

What is called ΔTm is the shift of the melting midpoint relative to a reference. For orientation: GI50 means the concentration that inhibits growth by half. `COc1cc2c(cc1OCCCCCOc1ccc3nc(C)n(-c4ccc(F)c(Cl)c4)c(=O)c3c1)N=C[C@@H]1CCCN1C2=O`: the shift in melting temperature (ΔTm) in the assay on Nucleic Acid amounted to 2.3 °C. Moreover, the GI50 in the assay with MCF7 was less than 100 nM; in the assay on ZR-75-1, 150 nM; with A549, 130 nM; in the assay with HOP-62, 140 nM; in the assay on SiHa, 170 nM; in the assay on COLO 205, 130 nM. The GI50 in the assay on KB was 150 nM; in [1] it was less than 100 nM; in [2] it was 130 nM; in the assay on PC-3, 170 nM; with A2780 it was 110 nM. Further, the Activity with A-375 [3] came out at 58.72%; with A-375 [4], 24.1%; with A-375 [5] it was 11.92%. Further, the outcome with A-375 [6], in the assay with A-375 [7], in the assay on A-375 [9], in the assay on A-375 [10] and in the assay with A-375 [11] was Active. Besides, the inhibition entry in the assay on A-375 [8] is “Active”. In addition, the “Decrease in Bcl-2 mRNA expression” value with A-375 [12] is “Active”.

(Values after ChEMBL document CHEMBL1811823, “Quinazolinone linked pyrrolo[2,1-c][1,4]benzodiazepine (PBD) conjugates: Design, synthesis and biological evaluation as potential anticancer agents” (2010).)
